Assay results published in ChEMBL document CHEMBL1133013, “Structure-activity relationships and pharmacokinetic analysis for a series of potent, systemically available biphenylsulfonamide matrix metalloproteinase inhibitors” (J Med Chem, 2000).

What was measured:
Interstitial collagenase = biological target: T1, Interstitial collagenase (Homo sapiens, UniProt P03956); assay: In vitro inhibition of human recombinant matrix metalloprotease-1 (MMP-1)
T1 sequence (P03956 whole entry): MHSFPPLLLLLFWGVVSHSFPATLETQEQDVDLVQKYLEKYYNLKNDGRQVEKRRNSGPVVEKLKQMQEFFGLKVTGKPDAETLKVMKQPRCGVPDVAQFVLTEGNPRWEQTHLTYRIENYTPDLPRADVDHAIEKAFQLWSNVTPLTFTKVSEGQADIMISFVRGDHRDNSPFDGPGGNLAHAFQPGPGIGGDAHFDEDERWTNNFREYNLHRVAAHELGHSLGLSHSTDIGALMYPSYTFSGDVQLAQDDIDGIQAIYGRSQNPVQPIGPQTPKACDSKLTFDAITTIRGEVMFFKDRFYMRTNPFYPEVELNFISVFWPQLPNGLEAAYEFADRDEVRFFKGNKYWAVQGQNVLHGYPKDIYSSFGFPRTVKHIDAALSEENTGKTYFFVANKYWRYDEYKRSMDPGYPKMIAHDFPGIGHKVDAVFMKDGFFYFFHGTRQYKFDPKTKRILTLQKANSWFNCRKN

[1] = Time to maximal concentration (tmax) in rats following a single 5 mg/kg oral cassette gavage dose; assay type: ADME, organism-based; parameters: dose 5 mg/kg, route oral; conditions: rat, in vivo
Method in brief: (§1)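 Cassette of 5–7 compounds given together as one oral gavage, 5 mg/kg per compound, methyl cellulose suspension, 3 fasted male Wistar rats (80-90 days old). Heparinized plasma taken by jugular cannula predose to 48 h. LC-MS/MS with LLOQ 10 ng/mL. Noncompartmental analysis of individual rats: Cmax/tmax as observed, t1/2 = 0.693/λz, trapezoidal AUC(0-tldc) extrapolated to infinity.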

[2] = AUC in rats following a single 5 mg/kg oral cassette gavage dose; assay type: ADME, organism-based; parameters: dose 5 mg/kg, route oral; conditions: rat, plasma, read-out: AUC 0-tldc; method in brief: as §1
Collagenase 3 = Collagenase 3 (Homo sapiens, UniProt P45452)
[3] = biological target: Matrix metalloproteinase-9 (Homo sapiens, UniProt P14780); assay: In vitro inhibition of matrix metalloprotease-9 (MMP-9)
Matrix metalloproteinase-9, sequence (P14780 whole entry): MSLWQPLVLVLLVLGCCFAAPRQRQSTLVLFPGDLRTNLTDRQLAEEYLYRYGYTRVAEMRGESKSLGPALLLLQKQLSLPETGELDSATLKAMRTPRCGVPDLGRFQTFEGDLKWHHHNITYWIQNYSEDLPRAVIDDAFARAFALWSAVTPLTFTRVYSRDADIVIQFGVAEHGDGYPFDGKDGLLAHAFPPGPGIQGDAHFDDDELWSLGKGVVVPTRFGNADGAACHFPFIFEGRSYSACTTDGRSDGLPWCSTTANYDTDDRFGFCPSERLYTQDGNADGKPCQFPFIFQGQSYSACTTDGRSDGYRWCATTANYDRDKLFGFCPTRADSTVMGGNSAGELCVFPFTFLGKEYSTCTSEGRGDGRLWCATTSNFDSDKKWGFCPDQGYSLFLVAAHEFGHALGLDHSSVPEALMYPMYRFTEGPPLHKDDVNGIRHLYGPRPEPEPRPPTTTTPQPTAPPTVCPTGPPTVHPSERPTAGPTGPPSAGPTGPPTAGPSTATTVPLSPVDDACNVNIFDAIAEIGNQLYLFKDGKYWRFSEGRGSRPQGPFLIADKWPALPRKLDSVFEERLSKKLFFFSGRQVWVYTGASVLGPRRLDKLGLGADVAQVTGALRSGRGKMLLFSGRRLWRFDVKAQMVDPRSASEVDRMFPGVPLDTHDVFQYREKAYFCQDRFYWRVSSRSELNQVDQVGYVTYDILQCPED

[4] = Half life (t1/2) in rats following a single 5 mg/kg oral cassette gavage dose; assay type: ADME, organism-based; parameters: dose 5 mg/kg, route oral; conditions: rat, in vivo; method in brief: as §1
Matrilysin = biological target: T2, Matrilysin (Homo sapiens, UniProt P09237); assay: In vitro inhibition of matrix metalloprotease-7 (MMP-7)
T2 sequence (P09237 whole entry): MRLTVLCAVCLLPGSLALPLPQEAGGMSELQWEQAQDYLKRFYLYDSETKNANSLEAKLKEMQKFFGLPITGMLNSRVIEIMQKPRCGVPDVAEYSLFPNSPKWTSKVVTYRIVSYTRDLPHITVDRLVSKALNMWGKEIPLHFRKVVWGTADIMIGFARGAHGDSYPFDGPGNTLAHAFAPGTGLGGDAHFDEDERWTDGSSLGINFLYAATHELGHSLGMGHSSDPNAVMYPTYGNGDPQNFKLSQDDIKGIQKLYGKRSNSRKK

[5] = Pharmacokinetic parameters in rats following a single 5 mg/kg oral cassette gavage dose; assay type: ADME, organism-based; parameters: dose 5 mg/kg, route oral; conditions: rat, in vivo, read-out: AUC 0-infinity; method in brief: as §1
[6] = biological target: 72 kDa type IV collagenase (Homo sapiens, UniProt P08253); assay: In vitro inhibition of matrix metalloprotease-2 (MMP-2)
72 kDa type IV collagenase, sequence (P08253 whole entry): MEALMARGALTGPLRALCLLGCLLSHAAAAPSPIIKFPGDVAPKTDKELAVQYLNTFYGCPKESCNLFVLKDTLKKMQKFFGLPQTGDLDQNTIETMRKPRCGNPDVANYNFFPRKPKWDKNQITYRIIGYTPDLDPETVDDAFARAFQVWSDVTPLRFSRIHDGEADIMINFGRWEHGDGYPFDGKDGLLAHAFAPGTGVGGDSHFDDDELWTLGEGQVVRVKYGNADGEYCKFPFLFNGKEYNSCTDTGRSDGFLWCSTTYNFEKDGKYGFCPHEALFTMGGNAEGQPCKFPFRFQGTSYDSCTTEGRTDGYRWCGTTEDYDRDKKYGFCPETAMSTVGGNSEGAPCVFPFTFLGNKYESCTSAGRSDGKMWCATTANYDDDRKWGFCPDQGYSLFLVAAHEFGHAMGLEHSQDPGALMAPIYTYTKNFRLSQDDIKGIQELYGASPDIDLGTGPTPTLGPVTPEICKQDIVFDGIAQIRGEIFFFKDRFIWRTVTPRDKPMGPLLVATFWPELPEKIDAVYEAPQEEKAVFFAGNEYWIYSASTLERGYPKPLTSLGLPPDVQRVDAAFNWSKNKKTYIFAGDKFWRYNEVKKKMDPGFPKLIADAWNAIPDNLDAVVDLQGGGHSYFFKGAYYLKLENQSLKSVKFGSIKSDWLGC

Stromelysin-1 = Stromelysin-1 (Homo sapiens, UniProt P08254); assay: In vitro inhibition of recombinant human matrix metalloprotease-3 (MMP-3)
Stromelysin-1, sequence (P08254 whole entry): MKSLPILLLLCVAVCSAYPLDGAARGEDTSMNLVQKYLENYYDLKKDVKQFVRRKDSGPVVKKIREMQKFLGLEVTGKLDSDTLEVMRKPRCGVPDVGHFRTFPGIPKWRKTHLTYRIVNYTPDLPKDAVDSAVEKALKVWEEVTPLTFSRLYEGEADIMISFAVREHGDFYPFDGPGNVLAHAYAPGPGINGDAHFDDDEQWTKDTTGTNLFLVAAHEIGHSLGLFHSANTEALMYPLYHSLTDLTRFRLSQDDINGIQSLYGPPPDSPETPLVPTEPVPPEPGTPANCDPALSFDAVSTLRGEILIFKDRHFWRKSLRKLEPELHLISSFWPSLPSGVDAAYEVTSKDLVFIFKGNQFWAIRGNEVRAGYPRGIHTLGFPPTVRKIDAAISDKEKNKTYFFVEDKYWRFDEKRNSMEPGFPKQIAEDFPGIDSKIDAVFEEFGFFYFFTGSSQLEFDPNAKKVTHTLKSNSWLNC

[7] = Cmax in rat plasma after single 5 mg/kg oral cassette gavage dose; assay type: ADME, organism-based; parameters: dose 5 mg/kg, route oral; method in brief: as §1
[8] = Concentration in rat plasma 24 hours after single 5 mg/kg oral cassette gavage dose; assay type: ADME, organism-based; parameters: dose 5 mg/kg, route oral; conditions: read-out: C24

SMILES: O=C(O)C(CCSCc1ccccc1)NS(=O)(=O)c1ccc(-c2ccc(Br)cc2)cc1 (stereo not drawn)
- IC50 (Interstitial collagenase): 56000 nM
- Tmax [1]: 1.33 h
- AUC [2]: 119 µg·h/mL
- IC50 (Collagenase 3): 36 nM
- IC50 [3]: 10000 nM
- half-life [4]: 12.5 h
- IC50 (Matrilysin): 36000 nM
- AUC [5]: 132 µg·h/mL
- IC50 [6]: 7 nM
- IC50 (Stromelysin-1): 22 nM
- Cmax [7]: 11600 ng/mL
- concentration at 24 h [8]: 1530 ng/mL

SMILES: CC(C)[C@H](NS(=O)(=O)c1ccc(-c2ccc(C=O)cc2)cc1)C(=O)O
- IC50 (Interstitial collagenase): 3200 nM
- IC50 (Collagenase 3): 16 nM
- IC50 [3]: 17000 nM
- IC50 (Matrilysin): 4500 nM
- IC50 [6]: 12 nM
- IC50 (Stromelysin-1): 8 nM

SMILES: O=C(CCc1ccccc1)NCCCC[C@H](NS(=O)(=O)c1ccc(-c2ccc(Br)cc2)cc1)C(=O)O
- IC50 (Interstitial collagenase): 15000 nM
- IC50 [3]: 4800 nM
- IC50 (Matrilysin): 8600 nM
- IC50 (Stromelysin-1): 10 nM

SMILES: CC(C)[C@H](NS(=O)(=O)c1ccc(-c2ccc(C#N)cc2)cc1)C(=O)NO
- IC50 (Interstitial collagenase): 29000 nM
- IC50 [3]: 100000 nM
- IC50 (Matrilysin): 16000 nM
- IC50 (Stromelysin-1): 135 nM

SMILES: CC(C)[C@H](NS(=O)(=O)c1ccc(-c2cccc(Br)c2)cc1)C(=O)O
- IC50 (Collagenase 3): 710 nM
- IC50 [6]: 535 nM
- IC50 (Stromelysin-1): 290 nM

SMILES: C[C@H](NS(=O)(=O)c1ccc(-c2ccc(Br)cc2)cc1)C(=O)O
- Tmax [1]: 10.5 h
- AUC [2]: 584 µg·h/mL
- IC50 (Collagenase 3): 10 nM
- IC50 [3]: 9500 nM
- half-life [4]: 25.1 h
- IC50 (Matrilysin): 11000 nM
- AUC [5]: 818 µg·h/mL
- IC50 [6]: 12 nM
- IC50 (Stromelysin-1): 12 nM
- Cmax [7]: 17200 ng/mL
- concentration at 24 h [8]: 12900 ng/mL

SMILES: CC(C)[C@@H](NS(=O)(=O)c1ccc(-c2ccc(C#N)cc2)cc1)C(=O)NO
- IC50 (Interstitial collagenase): 170 nM
- Tmax [1]: 1 h
- AUC [2]: 0.23 µg·h/mL
- IC50 [3]: 27 nM
- half-life [4]: 0.79 h
- IC50 (Matrilysin): 240 nM
- AUC [5]: 0.33 µg·h/mL
- IC50 (Stromelysin-1): 5 nM
- Cmax [7]: 180 ng/mL

SMILES: O=C(CCc1ccccc1)NCCC[C@H](NS(=O)(=O)c1ccc(-c2ccc(Br)cc2)cc1)C(=O)O
- IC50 (Interstitial collagenase): 41000 nM
- IC50 (Collagenase 3): 7 nM
- IC50 [3]: 7700 nM
- IC50 (Matrilysin): 6800 nM
- IC50 [6]: 8 nM
- IC50 (Stromelysin-1): 21 nM

SMILES: CC(C)[C@H](NS(=O)(=O)c1ccc(-c2ccc(N)cc2)cc1)C(=O)O
- IC50 (Collagenase 3): 105 nM
- IC50 [3]: 20000 nM
- IC50 (Matrilysin): 31000 nM
- IC50 (Stromelysin-1): 36 nM

SMILES: COc1ccc(-c2ccc(S(=O)(=O)N[C@H](C(=O)O)C(C)C)cc2)cc1
- IC50 (Interstitial collagenase): 1500 nM
- Tmax [1]: 0.5 h
- AUC [2]: 2.79 µg·h/mL
- IC50 (Collagenase 3): 6 nM
- IC50 [3]: 2200 nM
- half-life [4]: 0.357 h
- IC50 (Matrilysin): 7200 nM
- AUC [5]: 2.98 µg·h/mL
- IC50 [6]: 3 nM
- Cmax [7]: 4260 ng/mL
- concentration at 24 h [8]: < 10 ng/mL

SMILES: CC(C)[C@H](NS(=O)(=O)c1ccc(-c2ccc([N+](=O)[O-])cc2)cc1)C(=O)O
- IC50 (Interstitial collagenase): 12000 nM
- Tmax [1]: 0.667 h
- AUC [2]: 402 µg·h/mL
- IC50 (Collagenase 3): 102 nM
- IC50 [3]: 38000 nM
- half-life [4]: 19.5 h
- IC50 (Matrilysin): 5600 nM
- AUC [5]: 586 µg·h/mL
- IC50 (Stromelysin-1): 15 nM
- Cmax [7]: 23400 ng/mL
- concentration at 24 h [8]: 8360 ng/mL

SMILES: O=C(O)[C@H](Cc1ccccc1)NS(=O)(=O)c1ccc(-c2ccc(Br)cc2)cc1
- Tmax [1]: 2.67 h
- AUC [2]: 310 µg·h/mL
- IC50 (Collagenase 3): 21 nM
- IC50 [3]: 27000 nM
- half-life [4]: 29.7 h
- IC50 (Matrilysin): 100000 nM
- AUC [5]: 465 µg·h/mL
- IC50 [6]: 19 nM
- IC50 (Stromelysin-1): 20 nM
- Cmax [7]: 10300 ng/mL
- concentration at 24 h [8]: 6280 ng/mL

SMILES: CC(C)[C@H](NS(=O)(=O)c1ccc(-c2ccc(C(F)(F)F)cc2)cc1)C(=O)O
- IC50 (Interstitial collagenase): 4200 nM
- Tmax [1]: 2.25 h
- AUC [2]: 685 µg·h/mL
- IC50 (Collagenase 3): 23 nM
- IC50 [3]: 20000 nM
- half-life [4]: 37.9 h
- IC50 (Matrilysin): 7900 nM
- AUC [5]: 1110 µg·h/mL
- IC50 (Stromelysin-1): 9 nM
- Cmax [7]: 18600 ng/mL
- concentration at 24 h [8]: 11700 ng/mL

SMILES: CC(C)[C@H](NS(=O)(=O)c1ccc(-c2cccc(F)c2)cc1)C(=O)O
- IC50 (Interstitial collagenase): 8600 nM
- IC50 (Collagenase 3): 150 nM
- IC50 [3]: 65000 nM
- IC50 (Matrilysin): 22000 nM
- IC50 [6]: 49 nM
- IC50 (Stromelysin-1): 17 nM

SMILES: CC(C)[C@H](NS(=O)(=O)c1ccc(-c2ccc(Br)cc2)cc1)C(=O)NO
- IC50 (Interstitial collagenase): 24000 nM
- IC50 (Collagenase 3): 650 nM
- IC50 [3]: 84000 nM
- IC50 (Matrilysin): 78000 nM
- IC50 [6]: 450 nM
- IC50 (Stromelysin-1): 810 nM

SMILES: CC(C)[C@@H](NS(=O)(=O)c1ccc(-c2ccc(Br)cc2)cc1)C(=O)O
- Tmax [1]: 4.5 h
- AUC [2]: 924 µg·h/mL
- IC50 [3]: 1500 nM
- half-life [4]: 41.7 h
- IC50 (Matrilysin): 11000 nM
- AUC [5]: 1380 µg·h/mL
- Cmax [7]: 25600 ng/mL
- concentration at 24 h [8]: 16300 ng/mL

SMILES: O=C(O)C(CCS(=O)(=O)Cc1ccccc1)NS(=O)(=O)c1ccc(-c2ccc(Br)cc2)cc1 (stereo not drawn)
- IC50 (Interstitial collagenase): 27000 nM
- Tmax [1]: 1.67 h
- AUC [2]: 2.48 µg·h/mL
- IC50 (Collagenase 3): 12 nM
- IC50 [3]: 2300 nM
- half-life [4]: 3.88 h
- IC50 (Matrilysin): 15000 nM
- AUC [5]: 2.73 µg·h/mL
- IC50 [6]: 2 nM
- IC50 (Stromelysin-1): 7 nM
- Cmax [7]: 451 ng/mL

SMILES: O=C(NCCCC[C@H](NS(=O)(=O)c1ccc(-c2ccc(Br)cc2)cc1)C(=O)O)OCc1ccccc1
- IC50 (Interstitial collagenase): 40000 nM
- IC50 (Collagenase 3): 13 nM
- IC50 [3]: 10000 nM
- IC50 (Matrilysin): 15000 nM
- IC50 [6]: 31 nM
- IC50 (Stromelysin-1): 28 nM

SMILES: CC(C)[C@@H](NS(=O)(=O)c1ccc(Oc2ccccc2)cc1)C(=O)NO
- Tmax [1]: 0.33 h
- AUC [2]: 2.17 µg·h/mL
- IC50 (Collagenase 3): 2 nM
- IC50 [3]: 3 nM
- half-life [4]: 7.78 h
- IC50 (Matrilysin): 180 nM
- AUC [5]: 3.17 µg·h/mL
- IC50 [6]: 1 nM
- IC50 (Stromelysin-1): 4 nM
- Cmax [7]: 310 ng/mL

SMILES: CC(C)[C@H](NS(=O)(=O)c1ccc(-c2ccc(Br)cc2)cc1)C(=O)O
- Tmax [1]: 2 h
- AUC [2]: 1400 µg·h/mL
- IC50 [3]: 7900 nM
- half-life [4]: 43.6 h
- IC50 (Matrilysin): 7200 nM
- AUC [5]: 2820 µg·h/mL
- Cmax [7]: 42400 ng/mL
- concentration at 24 h [8]: 22700 ng/mL
